Two compounds from ChEMBL document CHEMBL2375290, “Nonclassical antifolates, part 3: synthesis, biological evaluation and molecular modeling study of some new 2-heteroarylthio-quinazolin-4-ones” (Eur J Med Chem, 2013) can be followed below.

As usually defined, the MIC is the smallest concentration in the dilution series that meets the test's criterion for growth inhibition. Usually IC50 stands for the point on the concentration scale where inhibition reaches its midpoint.

One experiment concerns Pseudomonas aeruginosa. In words: Antimicrobial activity against Pseudomonas aeruginosa at 200 ug after 24 hrs by agar disc diffusion method. In kind it is functional. The following applies: read-out: DIZ. For orientation: Agar diffusion results depend on both activity and mobility in agar.
The subject of experiment [1] is Escherichia coli. Kind of experiment: Antimicrobial activity against Escherichia coli after 24 hrs by micro-dilution susceptibility method. A general note: Broth dilution looks for growth in wells or tubes with falling amounts of substance.
For another experiment, the system named is Micrococcus luteus. In words: Antimicrobial activity against Micrococcus luteus at 200 ug after 24 hrs by agar disc diffusion method. In kind it is functional. The following applies: read-out: DIZ.
In experiment [2] the test system is Bacillus subtilis. Kind of experiment: Antimicrobial activity against Bacillus subtilis at 200 ug after 24 hrs by agar disc diffusion method. In kind it is functional. Particulars: read-out: DIZ.
Experiment [3] deals with Staphylococcus aureus. In words: Antimicrobial activity against Staphylococcus aureus at 200 ug after 24 hrs by agar disc diffusion method. In kind it is functional. The following applies: read-out: DIZ.
Experiment [4] has as its system Staphylococcus aureus. Kind of experiment: Antimicrobial activity against Staphylococcus aureus after 24 hrs by micro-dilution susceptibility method. In kind it is functional. The procedure, abridged:
(§1)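 Broth microdilution in Müller-Hinton broth against S. aureus IFO 3060, B. subtilis IFO 3007, E. coli IFO 3301 and P. aeruginosa IFO 3448. These are the same standard strains used in the disc-diffusion primary screen. Compounds were solubilized in DMSO. MIC recorded as the minimal inhibitory concentration.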

A further experiment concerns the target T1, Dihydrofolate reductase (Bos taurus, UniProt P00376).
T1 sequence (P00376 whole entry): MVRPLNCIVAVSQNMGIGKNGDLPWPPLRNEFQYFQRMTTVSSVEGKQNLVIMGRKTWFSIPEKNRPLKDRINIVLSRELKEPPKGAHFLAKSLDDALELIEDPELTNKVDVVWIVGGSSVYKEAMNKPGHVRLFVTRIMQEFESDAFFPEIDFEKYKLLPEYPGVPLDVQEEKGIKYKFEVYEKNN
Kind of experiment: Inhibition of bovine DHFR after 2 mins by spectrophotometry.

The test system of experiment [5] is Bacillus subtilis. In words: Antimicrobial activity against Bacillus subtilis after 24 hrs by micro-dilution susceptibility method. In kind it is functional. In outline:
as §1

The test system of experiment [6] is Escherichia coli. Kind of experiment: Antimicrobial activity against Escherichia coli at 200 ug after 24 hrs by agar disc diffusion method. In kind it is functional. The following applies: read-out: DIZ.

Converted amounts (≈) assume the structure as drawn.

`CCOC(=O)c1nc(N)sc1Sc1nc2ccc(Cl)cc2c(=O)n1Cc1ccccc1`: the zone of inhibition at 200 µg/disc was determined as 8 mm in the experiment with Pseudomonas aeruginosa; 14 mm in the experiment on Micrococcus luteus; 22 mm in the experiment on Bacillus subtilis [2]; 20 mm in the experiment on Staphylococcus aureus [3]; 20 mm in the experiment with Escherichia coli [6]. Further, the minimum inhibitory concentration (MIC) was found to be 4 µg/mL (≈ 8.46 µM) in the experiment with Escherichia coli [1], 4 µg/mL (≈ 8.46 µM) against Staphylococcus aureus [4] and 2 µg/mL (≈ 4.23 µM) against Bacillus subtilis [5]. This compound displayed an IC50 at Dihydrofolate reductase of 1 µM.
`CCOC(=O)c1nc(N)sc1Sc1nc2ccc(C)cc2c(=O)n1-c1ccccc1`: the zone of inhibition at 200 µg/disc was determined as 12 mm in the experiment with Pseudomonas aeruginosa; 14 mm in the experiment with Micrococcus luteus; 26 mm with Bacillus subtilis [2]; 24 mm in the experiment on Staphylococcus aureus [3]; 18 mm in the experiment on Escherichia coli [6]. For the same compound, the figures for the MIC with Escherichia coli [1], with Staphylococcus aureus [4] and with Bacillus subtilis [5] were 4 µg/mL (≈ 9.12 µM), 2 µg/mL (≈ 4.56 µM) and 2 µg/mL (≈ 4.56 µM), respectively. Also, half-maximal inhibition against Dihydrofolate reductase (IC50) required 1 µM.
